Consider one compound from paper PMC5351328 (Clinical and Translational Science, 2016).

The subject of data set [1] is proinflammatory cytokines (IL-6, TNF-α, IL-1β, TGF-β). The data set can be described thus: Plasma proinflammatory cytokines during treatment. The format is in vivo, human. An outline of the steps:
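Plasma was taken at Day 1 predose and on treatment Days 7 and 14. IL-6, TNF-α, IL-1β and TGF-β were quantified by Luminex multiplex bead assay, with a magnetic cytokine panel for IL-1β and IL-6. Values were summarised by study day as medians and interquartile ranges, with change from baseline. Comparisons used Wilcoxon tests.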

In data set [2] the test system is CYP3A4. The settings on record: cited from earlier work.

With `CCCCOCCOc1ccc(-c2ccc3c(c2)/C=C(/C(=O)Nc2ccc([S@@+]([O-])Cc4cncn4CCC)cc2)CCCN3CC(C)C)cc1` [cenicriviroc], in data set [1] (any group), the “IL-1β levels change during treatment” value is “did not change significantly”, the “IL-6 levels change during treatment” value is on record as “did not change significantly” and the “TNF-α levels change during treatment” value was “did not change significantly”. In data set [1] (moderate HI group, Day 1 vs Day 14, P < 0.01), the “TGF-β levels change during treatment” value was “increased”. In addition, the “inhibition of CYP3A4” value in data set [2] was “weak inhibitor”.
